Six molecules from ChEMBL document CHEMBL1126705, “16 beta-([18F]fluoro)estrogens: systematic investigation of a new series of fluorine-18-labeled estrogens as potential imaging agents for estrogen-receptor-positive breast tumors” (J Med Chem, 1993) can be followed below.

For series [1], the target named is T1, Sex hormone-binding globulin (Homo sapiens) (UniProt P04278).
T1 sequence (whole entry): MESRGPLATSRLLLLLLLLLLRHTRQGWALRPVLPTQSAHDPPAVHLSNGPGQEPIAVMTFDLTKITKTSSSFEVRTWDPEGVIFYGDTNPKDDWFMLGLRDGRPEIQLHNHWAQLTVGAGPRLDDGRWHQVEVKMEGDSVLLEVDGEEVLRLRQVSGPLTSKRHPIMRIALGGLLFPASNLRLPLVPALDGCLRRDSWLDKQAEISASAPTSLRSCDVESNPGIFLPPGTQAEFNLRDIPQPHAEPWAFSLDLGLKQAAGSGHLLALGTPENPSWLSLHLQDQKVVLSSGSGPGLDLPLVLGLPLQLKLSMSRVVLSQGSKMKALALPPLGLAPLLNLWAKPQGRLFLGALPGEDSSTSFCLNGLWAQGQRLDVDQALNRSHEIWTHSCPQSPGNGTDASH
The experiment in a line: Relative binding affinity against sex steroid binding protein (SBP).

Series [2] can be described thus: Partition coefficient (logP). The series is classed as physicochemical. To be noted: octanol/water. The method, boiled down:
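Octanol/water log P estimated from log k'w measured by reversed-phase HPLC (Minick method) on a C8 silica column.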

Series [3] deals with T2, Estrogen receptor (Rattus norvegicus) (UniProt P06211+Q62986).
The target of series [4] is T3, Alpha-fetoprotein (Rattus norvegicus) (UniProt P02773).
T3 sequence (whole entry): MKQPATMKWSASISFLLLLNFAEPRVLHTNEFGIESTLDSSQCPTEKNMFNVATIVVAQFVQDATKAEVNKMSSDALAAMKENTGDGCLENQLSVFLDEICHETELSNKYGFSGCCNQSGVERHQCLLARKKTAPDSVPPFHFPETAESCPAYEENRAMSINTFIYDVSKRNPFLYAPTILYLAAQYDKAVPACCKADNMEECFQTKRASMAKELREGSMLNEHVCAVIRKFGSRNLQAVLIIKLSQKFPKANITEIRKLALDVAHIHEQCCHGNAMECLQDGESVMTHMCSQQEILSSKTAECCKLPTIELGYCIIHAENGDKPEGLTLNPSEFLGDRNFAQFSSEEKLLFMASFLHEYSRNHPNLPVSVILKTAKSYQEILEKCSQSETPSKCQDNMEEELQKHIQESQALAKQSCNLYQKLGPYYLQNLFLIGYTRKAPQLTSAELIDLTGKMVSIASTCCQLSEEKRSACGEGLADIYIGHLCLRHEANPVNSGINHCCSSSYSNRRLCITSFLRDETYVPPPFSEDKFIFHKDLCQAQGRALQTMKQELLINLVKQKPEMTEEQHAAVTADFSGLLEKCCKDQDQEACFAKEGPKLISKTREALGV
The series can be described thus: Relative binding affinity for Alphafetoprotein.

Series [5] concerns the target T2, Estrogen receptor (Rattus norvegicus). The source holds these as a separate data set.

A word on the logP: it is a log measure of how a compound divides between an organic and an aqueous phase. Regarding `CCC1C[C@]2(C)[C@@H](O)CC[C@H]2[C@@H]2CCc3cc(O)ccc3[C@@H]12` (stereo partly specified), the relative binding affinity (RBA) was 40.8 in series [1] and 1.21 in series [4]. For the same molecule, in series [2], the lipophilicity (logP) was found to be 3.9. This molecule displayed an NSB in series [3] of 2.1. The molecule further came in with a BSI in series [5] of 648.

As for `C#C[C@]1(O)CC[C@H]2[C@@H]3CCc4cc(O)ccc4[C@H]3C(CC)C[C@@]21C` (stereo partly specified), the values for the relative binding affinity (RBA) in series [1] and in series [4] were 41.2 and 0.347, respectively. The logP in series [2] was 4.28. For the same molecule, the NSB in series [3] is 2.86. Besides, in series [5], the BSI turned out to be 331.

Consider `CO[C@H]1C[C@]2(C)[C@@H](O)CC[C@H]2[C@@H]2CCc3cc(O)ccc3[C@H]21`, for which the relative binding affinity (RBA) amounted to 1.72 in series [1] and 0.26 in series [4]. The log partition coefficient (logP) in series [2] was determined as 2.72. Moreover, the NSB in series [3] is 0.57. Besides, the BSI in series [5] came out at 151.

For `C[C@]12CC[C@@H]3c4ccc(O)cc4CC[C@H]3[C@@H]1CC[C@@H]2O` [ESTRADIOL], the relative binding affinity (RBA) in series [1] and in series [4] was 100 in each case. The same molecule showed a logP in series [2] of 3.26.

Consider `C#C[C@]1(O)CC[C@H]2[C@@H]3CCc4cc(O)ccc4[C@H]3CC[C@@]21C` [ETHINYL ESTRADIOL], for which the values for the relative binding affinity (RBA) in series [1] and in series [4] were 1.81 and 3.51, respectively. For the same molecule, the logP in series [2] came to 3.42.

As to `C#C[C@]1(O)CC[C@H]2[C@@H]3CCc4cc(O)ccc4[C@H]3[C@@H](OC)C[C@@]21C` [MOXESTROL], the relative binding affinity (RBA) in series [1] was 0.071; in series [4], 0.023. In series [2], this molecule gave a log partition coefficient (logP) of 3.01. This molecule also yielded an NSB in series [3] of 0.76. In series [5], this molecule gave a BSI of 243.
